Active and inactive are the calls of the source. The calls are words filed in the database; no cut-off is given here.

In data set [1] the test system is RAW264.7. The data set can be described thus: Antiinflammatory activity in mouse RAW264.7 cells assessed as inhibition of LPS-induced IL-6 production at 5 uM pretreated for 15 mins before LPS challenge measured after 24 hrs by ELISA. It counts as functional, cell-based. A digest of the protocol: (§1)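 RAW 264.7 macrophages pre-incubated 15 min with compound or left untreated, then LPS 250 ng/ml for 24 h. IL-6, IL-1, TNF and IFN measured in supernatant by ELISA. Means ± S.D. of three independent experiments run in triplicate.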
A general note: ELISA stands for enzyme-linked immunosorbent assay.

Data set [2] in a line: Cytotoxicity against LPS-stimulated mouse RAW264.7 cells assessed as cell viability at 1 to 25 uM pretreated for 15 mins before LPS challenge measured after 24 hrs by MTT assay. The data set is classed as cell-based. The conditions noted are these: LPS-stimulated RAW264.7 cells, read-out: Activity. A digest of the protocol:
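RAW 264.7 cells plated at 10⁵ cells/well, treated with compound at 1–25 in the presence of LPS 250 ng/ml for 24 h. MTT then added for 4 h at 37 °C, formazan extracted in DMSO, absorbance read at 540 nm. Viability expressed relative to untreated controls. Triplicate wells, at least three independent experiments.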
On the technique in general: Formazan colour is commonly taken as a measure of viable cells.

The test system of data set [3] is RAW264.7. The data set can be described thus: Antiinflammatory activity in mouse RAW264.7 cells assessed as inhibition of LPS-induced NOS2 protein expression pretreated at 5 uM for 15 mins before LPS challenge measured after 24 hrs by Western blotting. It counts as functional, cell-based. The method in brief: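 Macrophages pre-incubated 15 min with compound, then LPS 250 ng/ml for 24 h. NOS-2 protein detected by Western blot with β-actin as loading control. A representative of three experiments is shown.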
(Immunoblotting shows a protein as a band on a membrane.)

In data set [4] the test system is RAW264.7. The data set can be described thus: Antiinflammatory activity in mouse RAW264.7 cells assessed as inhibition of LPS-induced IL-1alpha production at 5 uM pretreated for 15 mins before LPS challenge measured after 24 hrs by ELISA. It counts as functional, cell-based. The method in brief: as §1
The subject of data set [5] is RAW264.7. The data set can be described thus: Antiinflammatory activity in mouse RAW264.7 cells assessed as inhibition of LPS-induced NOS2 mRNA expression pretreated at 5 uM for 15 mins before LPS challenge measured after 4 hrs by RT-PCR analysis. The data set is classed as functional, cell-based. A digest of the protocol:
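Macrophages pre-incubated 15 min with compound, then LPS 250 ng/ml for 4 h. NOS-2 mRNA measured by real-time quantitative PCR, samples in duplicate, normalized to housekeeping gene 36B4 (acidic ribosomal phosphoprotein P0). Fold induction taken from average replicate values. Means ± S.D. of three independent experiments in triplicate; Student's unpaired t test vs LPS.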

Data set [6] deals with RAW264.7. The data set is described as follows: Antiinflammatory activity in mouse RAW264.7 cells assessed as inhibition of LPS-induced TNFalpha production at 5 uM pretreated for 15 mins before LPS challenge measured after 24 hrs by ELISA. It counts as functional, cell-based. The method in brief:
as §1

The test system of data set [7] is RAW264.7. The data set can be described thus: Cytotoxicity against LPS-stimulated mouse RAW264.7 cells assessed as cell viability at 1 to 50 uM pretreated for 15 mins before LPS challenge measured after 24 hrs by MTT assay. The data set is classed as cell-based. The conditions noted are these: raw264.7, 24 h. A digest of the protocol: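 RAW 264.7 cells pre-treated 15 min with compound (1, 5, 10, 25, 50), then LPS 250 ng/ml for 24 h. Viability by MTT: 4 h at 37 °C, formazan dissolved in DMSO, absorbance 540 nm, relative to untreated control. Triplicate; means ± S.D. of three experiments.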

Data set [8] has as its system RAW264.7. The data set can be described thus: Antiinflammatory activity in mouse RAW264.7 cells assessed as inhibition of LPS-induced nitric oxide release pretreated for 15 mins before LPS challenge measured after 24 hrs by Griess method. The data set is classed as functional, cell-based. A digest of the protocol: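 RAW 264.7 cells pre-incubated 15 min with compound (1–25 range in the table; 1, 5, 10, 25, 50 for dose-response) or DMSO vehicle, then LPS 250 ng/ml for 24 h. Nitrite in supernatant measured by Griess reagent, absorbance at 548 nm against NaNO2 standard. IC50 is the concentration giving 50% inhibition of NO release. Means ± SD of three independent experiments in triplicate.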

In data set [9] the test system is RAW264.7. The data set can be described thus: Inhibition of NF-kappaB activation in LPS-stimulated mouse RAW264.7 cells assessed as IkappaBalpha degradation pretreated at 5 uM for 15 mins before LPS challenge measured after 24 hrs by Western blotting. The data set is classed as cell-based.
Data set [10] deals with RAW264.7. The data set is described as follows: Antiinflammatory activity in mouse RAW264.7 cells assessed as inhibition of LPS-induced IFN-gamma production at 5 uM pretreated for 15 mins before LPS challenge measured after 24 hrs by ELISA. It counts as functional, cell-based. A digest of the protocol:
as §1

Usually IC50 stands for the concentration that inhibits the measured activity by half. Take `C[C@@]12CCC[C@@](C)(C(=O)OCc3ccccc3)[C@H]1CC[C@@]1(CC(=O)O)CCCC[C@H]12`: the result in data set [1], in [3], in data set [4], in [5], in [6] and in data set [9] was Active. For the same compound, the outcome in data set [10] was Active. Also, the viability at 24 h, up to 25 µM in data set [2] is 95%. For the same compound, in [7], the Activity result is recorded as “Non-toxic”. The IC50 in [8] is 7 µM. The inhibition result in [8] is “Dose-dependent effect”.

Take `C[C@@]12CCC[C@@](C)(C(=O)OC[Si](C)(C)C)[C@H]1CC[C@@]1(CC(=O)O)CCCC[C@H]12`: the result in data set [1], in [3], in [4], in data set [5], in data set [6] and in data set [9] was Active. Besides, in data set [10], the result was Active. Further, in data set [2], the viability at 24 h, up to 25 µM came out at 95%. Further, in data set [7], the Activity result is listed as “Non-toxic”. Also, the IC50 in [8] is 7 µM. For the same compound, the inhibition entry in [8] was “Dose-dependent effect”.

The values above are taken from ChEMBL document CHEMBL1759881, “Synthesis and anti-inflammatory activity of ent-kaurene derivatives” (Eur J Med Chem, 2011).
